According to ChEMBL document CHEMBL4715860 (J Med Chem, 2020):
The source made the active and inactive calls. No cut-off for these calls is given here.

Key:
[1] = target: Serine/threonine-protein kinase mTOR (Homo sapiens, UniProt P42345); test: Inhibition of alexa fluor 647-labeled kinase tracer 314 binding to recombinant human N-terminal GST-tagged mTOR (1360 to 2549 residues) expressed in baculovirus expression system measured after 60 mins by TR-FRET based LanthaScreen Eu kinase binding assay
[2] = target: PI3-kinase p110-alpha/p85-alpha (Homo sapiens, UniProt P42336); test: Inhibition of alexa fluor 647-labeled kinase tracer 314 binding to recombinant human N-terminal His-tagged p110alpha/p85alpha expressed in baculovirus expression system measured after 60 mins by LanthaScreen TR-FRET assay relative to control
PI3-kinase p110-alpha/p85-alpha, sequence (P27986 whole entry): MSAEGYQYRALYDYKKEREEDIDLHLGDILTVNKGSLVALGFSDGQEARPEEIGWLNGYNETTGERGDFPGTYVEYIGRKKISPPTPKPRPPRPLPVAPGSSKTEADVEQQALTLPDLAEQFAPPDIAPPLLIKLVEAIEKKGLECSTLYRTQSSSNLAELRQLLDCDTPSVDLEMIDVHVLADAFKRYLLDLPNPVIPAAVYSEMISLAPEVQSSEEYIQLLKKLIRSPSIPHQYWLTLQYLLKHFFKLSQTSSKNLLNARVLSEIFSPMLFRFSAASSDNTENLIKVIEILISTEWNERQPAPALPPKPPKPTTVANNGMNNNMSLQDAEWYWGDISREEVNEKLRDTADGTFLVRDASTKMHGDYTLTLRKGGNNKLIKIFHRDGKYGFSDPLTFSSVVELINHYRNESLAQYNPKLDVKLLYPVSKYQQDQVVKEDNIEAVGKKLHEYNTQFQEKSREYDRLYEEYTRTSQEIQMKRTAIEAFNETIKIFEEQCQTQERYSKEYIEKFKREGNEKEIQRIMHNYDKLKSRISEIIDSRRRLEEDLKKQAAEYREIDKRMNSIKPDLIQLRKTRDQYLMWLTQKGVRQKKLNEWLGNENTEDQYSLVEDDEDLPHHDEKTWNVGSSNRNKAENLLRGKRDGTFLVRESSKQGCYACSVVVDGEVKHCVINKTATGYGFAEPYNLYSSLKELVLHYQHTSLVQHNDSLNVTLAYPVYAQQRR
PI3-kinase p110-alpha/p85-alpha, sequence (P42336 whole entry): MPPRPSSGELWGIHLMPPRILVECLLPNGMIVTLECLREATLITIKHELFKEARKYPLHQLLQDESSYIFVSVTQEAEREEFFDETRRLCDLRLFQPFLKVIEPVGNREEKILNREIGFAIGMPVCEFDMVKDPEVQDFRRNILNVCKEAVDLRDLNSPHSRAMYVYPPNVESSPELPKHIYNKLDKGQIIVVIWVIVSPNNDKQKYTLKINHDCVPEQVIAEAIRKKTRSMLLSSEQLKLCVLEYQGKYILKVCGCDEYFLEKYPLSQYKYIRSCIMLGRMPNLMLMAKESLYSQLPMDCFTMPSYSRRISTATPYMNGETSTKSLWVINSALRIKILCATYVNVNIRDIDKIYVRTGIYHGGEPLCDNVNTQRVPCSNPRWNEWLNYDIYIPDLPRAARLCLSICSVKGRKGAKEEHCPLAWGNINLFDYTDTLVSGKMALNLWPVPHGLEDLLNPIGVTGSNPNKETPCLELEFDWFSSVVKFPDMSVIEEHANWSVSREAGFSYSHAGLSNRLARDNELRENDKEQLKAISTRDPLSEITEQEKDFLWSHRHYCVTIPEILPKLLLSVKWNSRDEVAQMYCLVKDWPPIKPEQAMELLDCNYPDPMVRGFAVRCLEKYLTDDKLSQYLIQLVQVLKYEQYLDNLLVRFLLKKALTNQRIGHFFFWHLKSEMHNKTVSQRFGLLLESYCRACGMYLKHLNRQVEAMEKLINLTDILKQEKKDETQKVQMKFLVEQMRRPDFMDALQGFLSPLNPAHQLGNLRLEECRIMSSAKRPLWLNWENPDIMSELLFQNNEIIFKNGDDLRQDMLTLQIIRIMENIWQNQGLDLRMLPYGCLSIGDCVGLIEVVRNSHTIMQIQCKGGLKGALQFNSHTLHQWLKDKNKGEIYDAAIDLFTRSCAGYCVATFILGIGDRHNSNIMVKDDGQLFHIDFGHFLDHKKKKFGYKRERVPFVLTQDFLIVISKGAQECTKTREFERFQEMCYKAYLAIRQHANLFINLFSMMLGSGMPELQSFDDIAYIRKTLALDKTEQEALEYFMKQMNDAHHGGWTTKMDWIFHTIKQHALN

[3] = Inhibition of mTORC1 in human A2058 cells assessed as reduction in RPS6 phosphorylation at S235/236 residue incubated for 1 hrs by Western blot analysis; format: cell-based; settings: A2058, 1 h
Procedure, shortened: (§1)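 A2058 cells grown 24 h at 37 °C, then exposed to inhibitor or DMSO for 1 h. Cells were PFA-fixed and stained for pPKB Ser473 or pS6 Ser235/236 by in-cell western with IR-dye secondary antibodies. Signal normalized to tubulin and to DMSO. IC50 from a 7-point (triplicate) or 11-point (duplicate) 1:2 series.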

[4] = Inhibition of mTOR2 in human A2058 cells assessed as reduction in PKB/Akt phosphorylation at Ser473 incubated for 1 hr by Western blot analysis; format: cell-based; settings: A2058, 1 h; procedure, shortened: as §1
[5] = AUC (0 to 8 hrs) in male Sprague-Dawley rat brain at 5 mg/kg, po; format: ADME, organism-based; design: time < 8 hr, route oral, dose 5 mg/kg; settings: in vivo
Procedure, shortened: (§2)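 Male Sprague Dawley rats, single oral dose of 5 mg/kg. Plasma and brain concentrations measured over 8 h, n = 3, mean ± SEM; AUC0−8 computed from the time course.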

[6] = AUC (0 to 8 hrs) in male Sprague-Dawley rat plasma at 5 mg/kg, po; format: ADME, organism-based; design: time < 8 hr, route oral, dose 5 mg/kg; procedure, shortened: as §2
[7] = AUC (0 to 8 hrs) in C57BL/6J mouse plasma at 25 mg/kg, po administered as single dose by mass spectrometry based UHPLC analysis; format: ADME, organism-based; design: time < 8 hr, route oral, dose 25 mg/kg
Procedure, shortened: (§3)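 One oral dose of 25 mg/kg to female C57BL/6J mice. Plasma and brain concentrations followed over time, n = 3 per time point (mean).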

[8] = AUC (0 to 8 hrs) in C57BL/6J mouse brain at 25 mg/kg, po administered as single dose by mass spectrometry based UHPLC analysis; format: ADME, organism-based; design: time < 8 hr, route oral, dose 25 mg/kg; procedure, shortened: as §3
Mus musculus [9] = test: In vivo inhibition of PI3Kalpha in C57BL/6J mouse assessed as increase in plasma glucose concentration at 25 mg/kg, po measured after 8 hrs by glucoseoxidase-peroxide coupled colorimetric assay; format: functional, organism-based
Procedure, shortened: (§4)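 Female C57BL/6J mice given one oral dose (25 mg/kg); plasma insulin and glucose monitored over time, mean ± SEM.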

Mus musculus [10] = test: In vivo inhibition of PI3Kalpha C57BL/6J mouse assessed as increase in plasma insulin concentration at 25 mg/kg, po measured after 8 hrs by ELISA; format: functional, organism-based; procedure, shortened: as §4
[11] = Clearance in C57BL/6J mouse plasma at 25 mg/kg, po administered as single dose by mass spectrometry based UHPLC analysis; format: ADME, organism-based; procedure, shortened: as §3
[12] = Tmax in C57BL/6J mouse plasma at 25 mg/kg, po administered as single dose by mass spectrometry based UHPLC analysis; format: ADME, organism-based
Procedure, shortened: (§5)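 Female C57BL/6J mice given a single oral dose of 25 mg/kg. Plasma and brain levels followed over time (n = 3 per time point, mean). Tmax is the time of maximal concentration.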

[13] = Cmax in C57BL/6J mouse plasma at 25 mg/kg, po administered as single dose by mass spectrometry based UHPLC analysis; format: ADME, organism-based; design: route oral, dose 25 mg/kg; procedure, shortened: as §3
[14] = Tmax in C57BL/6J mouse brain at 25 mg/kg, po administered as single dose by mass spectrometry based UHPLC analysis; format: ADME, organism-based; procedure, shortened: as §5
[15] = Elimination half life in C57BL/6J mouse brain at 25 mg/kg, po administered as single dose by mass spectrometry based UHPLC analysis; format: ADME, organism-based; settings: read-out: beta t1/2 (converted); procedure, shortened: as §3
[16] = Cmax in C57BL/6J mouse brain at 25 mg/kg, po administered as single dose by mass spectrometry based UHPLC analysis; format: ADME, organism-based; design: route oral, dose 25 mg/kg; procedure, shortened: as §3
[17] = Elimination half life in C57BL/6J mouse plasma at 25 mg/kg, po administered as single dose by mass spectrometry based UHPLC analysis; format: ADME, organism-based; settings: read-out: beta t1/2 (converted); procedure, shortened: as §3
[18] = Metabolic stability in Sprague-Dawley rat hepatocytes assessed as half-life at 5 uM incubated for 3 hrs by LC-MS analysis; format: ADME, cell-based, Hepatocyte
Procedure, shortened: (§6)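 Cryopreserved primary hepatocytes in suspension from CD-1 mouse, Sprague-Dawley rat, Beagle dog and human. Compound at 5 μM final (from 10 mM DMSO stock). Samples taken at 0, 15, 60, 90 and 180 min and quenched with ACN plus internal standard. Parent quantified by LC-MS. Hepatocyte-free medium incubations served as negative control; 7-ethoxycoumarin as positive control. Duplicate; CLint per 10^6 cells and t1/2.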

[19] = Metabolic stability in human hepatocytes assessed as half-life at 5 uM incubated for 3 hrs by LC-MS analysis; format: ADME, cell-based, Hepatocyte
Procedure, shortened: as §6, with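 “stock).” for “stock). Samples taken at 0, 15, 60, 90 and 180 min and quenched with ACN plus internal standard.”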

[20] = Metabolic stability in Beagle dog hepatocytes assessed as half-life at 5 uM incubated for 3 hrs by LC-MS analysis; format: ADME, cell-based, Canis lupus familiaris, Hepatocyte; procedure, shortened: as §6
[21] = Metabolic stability in CD1 mouse hepatocytes assessed as half-life at 5 uM incubated for 3 hrs by LC-MS analysis; format: ADME, cell-based, Hepatocyte; procedure, shortened: as §6
[22] = Substrate activity at human P-glycoprotein stably expressed in MDCK cells at 1 uM measured after 5 to 20 mins by UPLC-MS/MS analysis; format: ADME, cell-based; settings: time 5-20 min
Procedure, shortened: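 CRISPR canine-MDR1-knockout MDCKII cells stably expressing human MDR1, with the knockout parent line as control. Cells grown 5 days on TransWell filters and preincubated in HBSS 30 min at 37 °C. Compound at 1 μM added apical or basolateral. Receiver sampled at 5, 10 and 20 min; UPLC-MS/MS.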

SMILES	Ki [1]	Ki [2]	IC50 [3]	IC50 [4]	also measured
COC[C@@H]1COCCN1c1nc(-c2cnc(N)cc2C(F)F)nc(N2CCOC[C@H]2C)n1	23 nM	> 1000 nM	426 nM	956 nM	–
C[C@@H]1COCCN1c1nc(-c2cnc(N)cn2)nc2c1C[C@@H]1COCCN21	–	–	–	–	AUC [5]: < 110 ng·h/g; AUC(0-t) at 8 h [6]: > 5500 ng·h/mL
C[C@@H]1COCCN1c1nc(-c2cnc(N)cc2C(F)F)nc(N2C3COCC2C3)n1	73 nM	> 1000 nM	407 nM	1560 nM	–
C[C@@H]1COCCN1c1nc(-c2cnc(N)cc2C(F)F)nc(N2[C@H](C)COC[C@H]2C)n1	25 nM	> 1000 nM	392 nM	506 nM	–
CNC(=O)c1cccc(-c2ccc3c(N4CCOC[C@@H]4C)nc(N4CCOC[C@@H]4C)nc3n2)c1 [VISTUSERTIB]	–	–	–	–	AUC(0-t) at 8 h [7]: 33700 ng·h/mL; AUC(0-t) at 8 h [8]: 1340 ng·h/mL; inhibition (Mus musculus [9]): inactive; inhibition (Mus musculus [10]): inactive; CL/F [11]: 11 mL/min/kg; Tmax [12]: 30 min; Cmax [13]: 7190 ng/mL; Tmax [14]: 30 min; half-life [15]: 516 min; Cmax [16]: 286 ng/mL; half-life [17]: 450 min
C[C@@H]1CN(c2nc(-c3cnc(N)cc3C(F)F)nc(N3CCOC[C@H]3C)n2)C[C@H](C)O1	42 nM	> 1000 nM	561 nM	1340 nM	–
C[C@@H]1COCCN1c1nc(-c2cnc(N)cc2C(F)F)nc(N2CCOC[C@@H]2CO)n1	28 nM	> 1000 nM	471 nM	524 nM	–
C[C@@H]1COCCN1c1nc(-c2cnc(N)cc2C(F)F)nc(N2CCOC[C@H]2C)n1	14 nM	469 nM	261 nM	436 nM	–
C[C@@H]1COCCN1c1nc(-c2cnc(N)cc2C(F)F)nc(N2CCOCC23CCC3)n1	11 nM	404 nM	192 nM	271 nM	–
C[C@@H]1COCCN1c1nc(-c2cnc(N)cc2C(F)F)nc(N2CCOC[C@H]2CO)n1	50 nM	> 1000 nM	> 1000 nM	1480 nM	–
CCOc1ccc2ccc(=O)oc2c1	–	–	–	–	half-life at 5 µM [18]: 55 min; half-life at 5 µM [19]: 31 min; half-life at 5 µM [20]: 14 min; half-life at 5 µM [21]: 21 min
CC[C@@H]1COCCN1c1nc(-c2cnc(N)cc2C(F)F)nc(N2CCOC[C@H]2C)n1	18 nM	65 nM	238 nM	231 nM	–
C[C@@H]1COCCN1c1nc(-c2cnc(N)cc2C(F)F)nc(N2CCOC[C@@H]2C)n1	11 nM	33 nM	137 nM	173 nM	Activity [22]: Not Active
C[C@@H]1COCCN1c1nc(-c2cnc(N)cc2C(F)F)nc(N2CCOCC2)n1	8 nM	19 nM	–	–	Activity [22]: Not Active
CC[C@H]1COCCN1c1nc(-c2cnc(N)cc2C(F)F)nc(N2CCOC[C@H]2C)n1	67 nM	63 nM	241 nM	248 nM	–
C[C@@H]1COCCN1c1nc(-c2cnc(N)cc2C(F)F)nc(N2[C@@H](C)COC[C@@H]2C)n1	6.4 nM	233 nM	136 nM	200 nM	–
